Source: ChEMBL document CHEMBL1165950, “Design and synthesis of new potent anticancer pyrazoles with high FLT3 kinase inhibitory selectivity” (Bioorg Med Chem, 2010)

Experiments:
Assay type in all cases: functional
MCF7 = assay: Cytotoxicity against human MCF7 cells assessed as cell growth at 10 uM; conditions: read-out: Activity
Outline: (§1)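 NCI-60 screen: cells grown in RPMI 1640 with 5% FBS and 2 mM L-glutamine, plated at 5000–40,000 cells/well according to doubling time, and preincubated 24 h at 37 °C, 5% CO2. The single 10 µM dose (DMSO stock) was added, then incubated 48 h. Cells were TCA-fixed and stained with 0.4% SRB, read at 515 nm, and growth % calculated against time-zero and control plates.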

MDA-MB-231 = assay: Cytotoxicity against human MDA-MB-231 cells assessed as cell growth at 10 uM; conditions: read-out: Activity; outline: as §1
[1] = Cytotoxicity against human Hs 578T cells assessed as cell growth at 10 uM; conditions: read-out: Activity
Outline: (§2)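 Single-dose NCI-60 screen at 10 µM. Cells were grown in RPMI 1640 with 5% FBS and 2 mM L-glutamine, then treated for 48 h at 37 °C. Protein was measured by SRB staining with absorbance at 515 nm. Percentage growth was recorded, and inhibition percentage was calculated as 100 minus growth percentage.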

BT-549 = assay: Cytotoxicity against human BT549 cells assessed as cell growth at 10 uM; conditions: read-out: Activity; outline: as §2
T47D = assay: Cytotoxicity against human T47D cells assessed as cell growth at 10 uM; conditions: read-out: Activity; outline: as §1
MDA-MB-468 = assay: Cytotoxicity against human MDA-MB-468 cells assessed as cell growth at 10 uM; conditions: read-out: Activity; outline: as §1
[2] = Growth inhibition of human NCI60 cells at 10 uM after 48 hrs by sulforhodamine B assay relative to control; conditions: NCI60, 48 h, read-out: GI
Outline: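 Single-dose NCI screen at 10 µM across the 60-line panel, 48 h exposure at 37 °C after a 24 h preincubation. Adherent cells were fixed with cold TCA and stained with 0.4% SRB, and absorbance was read at 515 nm. Inhibition % was taken as 100 minus growth %, and the mean across all lines was reported.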

CCRF-CEM = assay: Cytotoxicity against human CCRF-CEM cells assessed as cell growth at 10 uM; conditions: read-out: Activity; outline: as §2
HL-60(TB) = assay: Cytotoxicity against human HL-60(TB) cells assessed as cell growth at 10 uM; conditions: read-out: Activity
Outline: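 NCI 60-cell panel screen at a single concentration of 10 µM. Cells are grown in RPMI 1640 with 5% FBS and 2 mM L-glutamine and read by SRB protein staining at 515 nm. Percent growth is measured relative to time-zero and untreated controls; inhibition % is 100 minus growth %.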

K562 = assay: Cytotoxicity against human K562 cells assessed as cell growth at 10 uM; conditions: read-out: Activity; outline: as §2
MOLT-4 = assay: Cytotoxicity against human MOLT4 cells assessed as cell growth at 10 uM; conditions: read-out: Activity; outline: as §1
[3] = Cytotoxicity against human […] cells assessed as cell growth at 10 uM; conditions: read-out: Activity; outline: as §1
SR = assay: Cytotoxicity against human SR cells assessed as cell growth at 10 uM; conditions: read-out: Activity; outline: as §1
A549 = assay: Cytotoxicity against human A549 cells assessed as cell growth at 10 uM; conditions: read-out: Activity; outline: as §2
EKVX = assay: Cytotoxicity against human EKVX cells assessed as cell growth at 10 uM; conditions: read-out: Activity; outline: as §2
HOP-62 = assay: Cytotoxicity against human HOP62 cells assessed as cell growth at 10 uM; conditions: read-out: Activity; outline: as §2
HOP-92 = assay: Cytotoxicity against human HOP92 cells assessed as cell growth at 10 uM; conditions: read-out: Activity; outline: as §2
NCI-H226 = assay: Cytotoxicity against human NCI-H226 cells assessed as cell growth at 10 uM; conditions: read-out: Activity; outline: as §1
NCI-H23 = assay: Cytotoxicity against human NCI-H23 cells assessed as cell growth at 10 uM; conditions: read-out: Activity; outline: as §1
NCI-H322M = assay: Cytotoxicity against human NCI-H322M cells assessed as cell growth at 10 uM; conditions: read-out: Activity; outline: as §1
NCI-H460 = assay: Cytotoxicity against human NCI-H460 cells assessed as cell growth at 10 uM; conditions: read-out: Activity; outline: as §1
NCI-H522 = assay: Cytotoxicity against human NCI-H522 cells assessed as cell growth at 10 uM; conditions: read-out: Activity; outline: as §1
COLO 205 = assay: Cytotoxicity against human COLO205 cells assessed as cell growth at 10 uM; conditions: read-out: Activity; outline: as §2
HCC 2998 = assay: Cytotoxicity against human HCC2998 cells assessed as cell growth at 10 uM; conditions: read-out: Activity; outline: as §2
HCT-116 = assay: Cytotoxicity against human HCT116 cells assessed as cell growth at 10 uM; conditions: read-out: Activity; outline: as §2
HCT-15 = assay: Cytotoxicity against human HCT15 cells assessed as cell growth at 10 uM; conditions: read-out: Activity; outline: as §2
HT-29 = assay: Cytotoxicity against human HT-29 cells assessed as cell growth at 10 uM; conditions: read-out: Activity; outline: as §2
KM12 = assay: Cytotoxicity against human KM12 cells assessed as cell growth at 10 uM; conditions: read-out: Activity; outline: as §1
SW-620 = assay: Cytotoxicity against human SW620 cells assessed as cell growth at 10 uM; conditions: read-out: Activity; outline: as §1
SF-268 = assay: Cytotoxicity against human SF268 cells assessed as cell growth at 10 uM; conditions: read-out: Activity; outline: as §1
SF-295 = assay: Cytotoxicity against human SF295 cells assessed as cell growth at 10 uM; conditions: read-out: Activity; outline: as §1

For `COc1cc(C)cc(-c2nn(CC#N)cc2-c2ccnc(-c3cccc(NC(C)=O)c3)c2)c1`, which growth at 10 µM (MCF7) is on record?
The growth at 10 µM was 85%.

And the growth at 10 µM (MDA-MB-231)?
The growth at 10 µM was 86.5%.

What about the growth at 10 µM [1] of the same molecule?
The growth at 10 µM was 99%.

What about the growth at 10 µM (BT-549) of the same molecule?
The growth at 10 µM was 79.1%.

What about the growth at 10 µM (T47D) of the same molecule?
The growth at 10 µM was 79.3%.

And the growth at 10 µM (MDA-MB-468)?
The growth at 10 µM was 82.8%.

And the inhibition of growth at 10 µM [2]?
The inhibition of growth at 10 µM was 1.18%.

And the growth at 10 µM (CCRF-CEM)?
Its growth at 10 µM is 83.9%.

And the growth at 10 µM (HL-60(TB))?
The growth at 10 µM was 74.9%.

And the growth at 10 µM (K562)?
The growth at 10 µM was 86.4%.

And the growth at 10 µM (MOLT-4)?
Its growth at 10 µM is 82.8%.

What about the growth at 10 µM [3] of the same molecule?
The growth at 10 µM was 73.9%.

And the growth at 10 µM (SR)?
The growth at 10 µM was 80.9%.

What about the growth at 10 µM (A549) of the same molecule?
Its growth at 10 µM is 86.7%.

And the growth at 10 µM (EKVX)?
Its growth at 10 µM is 101%.

What about the growth at 10 µM (HOP-62) of the same molecule?
The growth at 10 µM was 98.5%.

And the growth at 10 µM (HOP-92)?
Its growth at 10 µM is 79.6%.

And the growth at 10 µM (NCI-H226)?
Its growth at 10 µM is 93.1%.

What about the growth at 10 µM (NCI-H23) of the same molecule?
Its growth at 10 µM is 95.3%.

What about the growth at 10 µM (NCI-H322M) of the same molecule?
Its growth at 10 µM is 96.9%.

What about the growth at 10 µM (NCI-H460) of the same molecule?
The growth at 10 µM was 107%.

And the growth at 10 µM (NCI-H522)?
The growth at 10 µM was 82.5%.

And the growth at 10 µM (COLO 205)?
Its growth at 10 µM is 93.5%.

And the growth at 10 µM (HCC 2998)?
The growth at 10 µM was 101%.

And the growth at 10 µM (HCT-116)?
The growth at 10 µM was 96.4%.

What about the growth at 10 µM (HCT-15) of the same molecule?
The growth at 10 µM was 94.5%.

What about the growth at 10 µM (HT-29) of the same molecule?
The growth at 10 µM was 99.4%.

And the growth at 10 µM (KM12)?
The growth at 10 µM was 109%.

What about the growth at 10 µM (SW-620) of the same molecule?
The growth at 10 µM was 104%.

And the growth at 10 µM (SF-268)?
Its growth at 10 µM is 97.3%.

And the growth at 10 µM (SF-295)?
The growth at 10 µM was 102%.
